{
  "source": "ChEMBL document CHEMBL2417530",
  "about": "“Coumarin derivatives protect against ischemic brain injury in rats” (Eur J Med Chem, 2013)",
  "key": {"[1]": {"tested_on": "Rattus norvegicus", "test": "In vivo neuroprotective activity in Sprague-Dawley rat transient middle cerebral artery occlusion model assessed as reduction of brain-water content at 6 mg/kg, iv measured 24 hrs post reperfusion", "format": "functional, organism-based", "set-up": "dose 6 mg/kg", "procedure,_shortened": "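Male SD rats (7 weeks, 260-280 g) had 60 min transient right MCA occlusion with a nylon filament, then reperfusion. Saline or drug (1.5, 3.0, 6.0 mg/kg) was injected iv at reperfusion. Animals without neurological deficit were replaced. At 24 h brains were oven-dried at 110 °C for 24 h, and water content was taken as (wet−dry)/wet; n = 12.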"}, "[2]": {"tested_on": "Rattus norvegicus", "test": "In vivo neuroprotective activity in Sprague-Dawley rat transient middle cerebral artery occlusion model assessed as reduction of infarct size at 6 mg/kg, iv measured 24 hrs post reperfusion by TTC staining assay relative to vehicle-treated control", "format": "functional", "procedure,_shortened": "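Male Sprague-Dawley rats, 7 weeks, 260–280 g, under 10% chloral hydrate ip. Right MCA occluded 60 min by tip-burned 4-0 nylon thread via common carotid, then reperfused. Saline or drug given iv at reperfusion, ethanol as cosolvent. Killed 24 h later; six 2 mm slices in 1% TTC in PBS, 37 °C, 30 min. Infarct area traced as % of total area; n = 12.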"}},
  "note": "The source made the active and inactive calls. The calls are words filed in the database; no cut-off is given here.",
  "data": [
    {"smiles": "CC1=NN(c2ccccc2)C(=O)C1", "values": [
      {"measurement": "Activity", "setting": "[1]", "value": "Active"},
      {"measurement": "Activity", "setting": "[2]", "value": "Active"}
    ]}
  ]
}
